In the library only some 2.5% were active in any assay of this set; here they are far more common.
Pemphigus Ab inh: inhibitors of pemphigus antibody binding to human desmoglein-3; binding (percent of control), % at 10 µM; DSG3-coupled beads, scFv-anti-DSG3-GFP binding, flow cytometry; hits give low values; AID 588358; 310,000 compounds, 0.48% hits;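 active = binding more than 3 SD below its plate's average and above zero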;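 note: hits lower antibody fragment binding to DSG3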
TRPC6 activator: activates the mouse TRPC6 cation channel. Q61143. HEK293-TRPC6 membrane potential dye fluorescence; hits give high values. B-score at 10 µM. 310,000 compounds, 0.13% hits;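 active = B-score of the integrated fluorescence ratio above library mean plus 3 SD, and starting fluorescence ratio within library mean plus 5 SD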;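 note: higher score means more depolarization so channel activation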
TRPC4 potent: allosteric potentiators of mouse TRPC4 channel | HEK293 TRPC4beta/mu-opioid, DAMGO EC20, Fluo-4 Ca2+ flux; hits give high values | B-score at 10 µM | 310,000 compounds, 0.42% hits | AID 2227;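 active = B-score of calcium response area above 5 SD of library B-scores, with initial fluorescence ratio within 5 SD of library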;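 note: B-score of integrated fluorescence ratio over time as area under calcium response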
TRPC4 act: TRPC4 (mouse) channel activation | 310,000 compounds, 0.49% hits | B-score at 10 µM | AID 2237 | Q9QUQ5 | HEK293 TRPC4beta/mu-opioid, Fluo4 calcium fluorescence; hits give high values;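 active = B-score above 5 SD of library B-scores, and initial fluorescence ratio not above library mean plus 5 SD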;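 note: positive B-score marks a calcium rise read as TRPC4 activation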
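Technique: kinetic Fluo4 calcium fluorescence; Test system: TRPC4beta and mu-opioid receptor HEK293 stable cells; Measure: B-scored integrated calcium fluorescence ratio; Benchmarks: low control buffer alone, high control maximal DAMGO; Schedule: 45 min room-temperature Fluo4 loading, 110 s read.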
TRPC6 inhibitor: blocks the mouse TRPC6 cation channel; AID 2553; HEK293-TRPC6, membrane potential dye, ACh-evoked depolarization; hits give low values; B-score at 10 µM; 310,000 compounds, 1.1% hits; Q61143;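 active = B-score under library mean minus 3 SD, initial fluorescence not abnormally high, positive integrated signal ratio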;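 note: B-score derived from integrated fluorescence ratio over the kinetic read; more negative B-score means stronger inhibition of depolarization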
TRPC4 block: inhibitors of mouse TRPC4 channel; Q9QUQ5; HEK293 TRPC4beta/mu-opioid, DAMGO-evoked Fluo4 calcium flux; hits give low values; B-score at 10 µM; 300,000 compounds, 0.39% hits; AID 2247;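 active = B-score over 3 SD under the library average, no early fluorescence shift, positive overall ratio signal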
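Material: HEK293 cells with stable TRPC4beta plus mu-opioid receptor expression / Probe or stimulus: DAMGO in two steps, submaximal then maximal / Compound: single concentration per test compound / Technique: kinetic Fluo4 fluorescence imaging of calcium influx / Read-out: per-well B score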
Starred values were filed as active, the others as inactive; i = inactive; . = no result shown.

SMILES | Pemphigus Ab inh | TRPC6 activator | TRPC4 potent | TRPC4 act | TRPC6 inhibitor | TRPC4 block
CCCCn1c(NCc2ccncc2)nc2ccccc21 | 104 | i | i | i | i | i
CC(C)Sc1nc2ccccc2n1CC(=O)O | 101 | i | i | i | i | i
O=C(NC(O)C(=O)c1ccc(F)cc1)c1ccc(F)cc1 (configuration not stated) | 106 | i | i | i | i | i
COc1ccccc1NC(=S)NN=C(C)c1ccccn1 | -0.8* | . | . | . | . | .
CN(C)CCCNS(=O)(=O)c1cc(Cl)ccc1Cl | 101 | i | i | i | i | i
COCC(C)OC(=O)C(C#N)c1nc2ccccc2nc1N1CCN(Cc2ccccc2)CC1 (configuration not stated) | 131 | i | i | i | i | i
Cc1ccc2nc(-c3ccncc3)cc(-c3ccccc3)c2c1 | 97 | i | i | i | i | i
CCc1ccc(C(=O)c2cnc3ccc(OC)cc3c2N2CCN(CC)CC2)cc1 | 106 | i | i | 230* | i | i
O=C(CCc1ccccc1Cl)NC1CCCN(c2ccc(C(F)(F)F)cn2)C1 (configuration not stated) | 82* | i | i | i | i | i
Cn1c(=O)[nH]c(=O)c2c1nc(CN1CCN(c3cccc(Cl)c3)CC1)n2Cc1ccccc1Cl | 101 | i | i | i | i | i
CN(C)CC/C=C1\c2cc(Cl)ccc2Sc2cc(F)c(F)cc21 | 117 | i | i | i | -5.5* | i
COc1ccc(CCN=C(N)Nc2nc(C)cc(C)n2)cc1 | 118 | i | i | i | i | -6*
C=CCNC(=S)N1CCN(C2CCCCC2)CC1 | 95 | i | 32* | i | i | i
Cc1ccc2nc(N(CCCN(C)C)C(=O)c3ccc(S(=O)(=O)N4CCc5ccccc5C4)cc3)sc2c1 | . | i | i | 129* | i | i
COc1cccc(/C=N/N(C)C2=NS(=O)(=O)c3ccccc32)c1O | 80* | i | i | i | i | i
Cc1ccc(C)c(OCC(O)CN2CCN(CCN3C(=O)c4cccc5cccc(c45)C3=O)CC2)c1 (configuration not stated) | 106 | i | i | i | -5.1* | i
Cc1ccc(-c2nnc3ccc(SCC(=O)Nc4cc(C)on4)nn23)cc1 | 102 | i | i | i | i | i
CN(C)CCNC(=O)c1scc2c1CCCC2 | 101 | i | i | 142* | i | i
CNc1nc(SCc2ccccc2Cl)nc2c1CCCC2 | 108 | i | i | i | i | -6*
O=C(O)c1cccc(-n2cccc2/C=C2/NC(=O)N(c3ccc(Cl)cc3)C2=O)c1 | 41* | . | . | . | . | .
O=C(CSc1nc2ccccc2[nH]1)NCc1ccc2c(c1)OCO2 | 98 | i | i | i | i | i
CCOc1cc(/C=N/NC(=O)CN2CCCCC2)ccc1OCc1cccc(Cl)c1 | 109 | i | 11* | i | i | i
COc1ccc(N2CCc3c(C)nc4c(OC)cc(OC)cc4c32)c(OC)c1 | . | i | i | i | i | i
O=C(/C=C/C(=O)NCc1cccs1)NCc1cccs1 | 72* | i | i | i | i | i
Cc1cc(C)c2c(=O)[nH]c(SCC(=O)c3ccc(F)c(C)c3)nc2n1 | 96 | i | i | i | i | i
CC(=O)Nc1cccc(-c2cnc(N)c(C(=O)c3cccnc3)n2)c1 | 109 | . | . | . | . | .
O=C1NC(=S)N(c2cccc(Cl)c2)C12CCCCC2 | 96 | i | i | i | i | i

Compound activity (PubChem)
